In ChEMBL document CHEMBL1145895, “A new generation of N-aryl-N'-(1-alkyl-2-chloroethyl)ureas as microtubule disrupters: synthesis, antiproliferative activity, and beta-tubulin alkylation kinetics” (J Med Chem, 2003):

Legend:
Format in all cases: functional, cell-based
MCF7 = assay: In vitro cytotoxic activity required to inhibit human estrogen-sensitive breast adenocarcinoma MCF-7 cell line
Procedure, shortened: (§1)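 Alamar Blue viability assay. (1-5) × 10³ cells were seeded in RPMI 1640 with 10% bovine calf serum and preincubated 24 h. Increasing drug concentrations from DMSO stocks were added (final DMSO 0.5%) and cells incubated 72 h at 37 °C. Fluorescence read at ex 485/em 590 nm. IC50 is the dose inhibiting growth by 50%, mean of at least three independent determinations.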

HT-29 = assay: In vitro cytotoxic activity required to inhibit human colon adenocarcinoma HT-29 cell line; procedure, shortened: as §1
K562 = assay: In vitro cytotoxic activity required to inhibit human chronic myelogenous leukemia K-562 cell line; procedure, shortened: as §1
B16 = assay: In vitro cytotoxic activity required to inhibit murine melanoma B16 cell line; details: Mus musculus; procedure, shortened: as §1
CHO-TAX 5-6 = assay: Cytotoxic activity on paclitaxel-resistant CHO-TAX 5-6 cell line expressing mutated tubulin; details: Cricetulus griseus; procedure, shortened: as §1
CHO-VV 3-2 = assay: Cytotoxic activity on colchicine-resistant CHO-VV 3-2 cell line expressing mutated tubulin; details: Cricetulus griseus; procedure, shortened: as §1
T-24 = assay: In vitro cytotoxic activity required to inhibit human bladder carcinoma T24 cell line; procedure, shortened: as §1
L1210 = assay: In vitro cytotoxic activity required to inhibit murine lymphocytotic leukemia L1210 cell line; details: Mus musculus; procedure, shortened: as §1
CHO = assay: Cytotoxic activity on wild type CHO10001 cell line expressing mutated tubulin; details: Cricetulus griseus; procedure, shortened: as §1

| Structure (SMILES) | IC50 (MCF7) [µM] | IC50 (HT-29) [µM] | IC50 (K562) [µM] | IC50 (B16) [µM] | IC50 (CHO-TAX 5-6) [µM] | IC50 (CHO-VV 3-2) [µM] | IC50 (T-24) [µM] | IC50 (L1210) [µM] | IC50 (CHO) [µM] |
| --- | --- | --- | --- | --- | --- | --- | --- | --- | --- |
| C[C@H](CCl)NC(=O)Nc1ccc(I)cc1 | 3.2 | 1.3 | 1 | 2.1 | 0.7 | 4.7 | 1.8 | 0.8 | 2.3 |
| C[C@H](CCl)NC(=O)Nc1ccc2c(c1)CCC2 | 11 | 6.4 | 5 | 11 | – | – | 7.4 | 4.2 | – |
| CCC(C)c1ccc(NC(=O)N[C@@H](CC)CCl)cc1 (some centres undefined) | 51 | 28 | 27 | 27 | – | – | 38 | 12 | – |
| C[C@@H](CCl)NC(=O)Nc1ccc2c(c1)CCC2 | > 100 | > 100 | 91 | > 100 | – | – | 92 | 41 | – |
| C[C@@H](CCl)NC(=O)Nc1ccc2c(c1)Cc1ccccc1-2 | 29 | 28 | 19 | 30 | – | – | 27 | 17 | – |
| CCC(C)c1ccc(NC(=O)N[C@H](C)CCl)cc1 (some centres undefined) | 4.8 | 1.9 | 2 | 4.2 | – | – | 3.4 | 1.7 | – |
| C[C@@H](CCl)NC(=O)Nc1ccc2ccccc2c1 | > 100 | 86 | 63 | > 100 | – | – | 71 | 20 | – |
| C[C@@H](CCl)NC(=O)Nc1ccc(C(C)(C)C)cc1 | 84 | 48 | 47 | 35 | 53 | 53 | 41 | 12 | 56 |
| CC(C)c1ccc(NC(=O)NCCCl)cc1 | 4.7 | 2.3 | 1.9 | 4.7 | – | – | 3.6 | 2 | – |
| CC[C@@H](CCl)NC(=O)Nc1ccc(C(C)(C)C)cc1 | 60 | 24 | 26 | 27 | – | – | 29 | 17 | – |
| CC[C@@H](CCl)NC(=O)Nc1ccc(C(C)C)cc1 | 72 | 51 | 28 | 46 | – | – | 57 | 24 | – |
| C[C@H](CCl)NC(=O)Nc1ccc(C(C)(C)C)cc1 | 10 | 3.9 | 3.8 | 8.5 | 3.6 | 15 | 7 | 3.4 | 8.1 |
| CC(C)c1ccc(NC(=O)N[C@@H](C)CCl)cc1 | > 100 | 65 | 33 | 46 | – | – | 54 | 28 | – |
| CC[C@H](CCl)NC(=O)Nc1ccc(C(C)C)cc1 | 55 | 28 | 19 | 33 | – | – | 32 | 14 | – |
| O=C(NCCCl)Nc1ccc(I)cc1 | 23 | 6 | 6.2 | 16 | 6.1 | 23 | 12 | 3.6 | 15 |
| O=C(NCCCl)Nc1ccc2ccccc2c1 | 7.3 | 2.6 | 2.5 | 6.3 | – | – | – | 2.9 | – |
| CC[C@H](CCl)NC(=O)Nc1ccc(C(C)(C)C)cc1 | 52 | 25 | 28 | 27 | – | – | 28 | 17 | – |
| C[C@H](CCl)NC(=O)Nc1ccc2c(c1)Cc1ccccc1-2 | 10 | 6.6 | 5.1 | 9.3 | – | – | 7.4 | 4.2 | – |
| CCC(C)c1ccc(NC(=O)N[C@@H](C)CCl)cc1 (some centres undefined) | 63 | 39 | 34 | 33 | – | – | 35 | 18 | – |
| CC[C@H](CCl)NC(=O)Nc1ccc(I)cc1 | 52 | 34 | 31 | 49 | – | – | 46 | 87 | – |
| CCC(C)c1ccc(NC(=O)NCCCl)cc1 (centres undefined) | 5.2 | 1.8 | 2 | 5 | – | – | 3.7 | 2 | – |
| C[C@H](CCl)NC(=O)Nc1ccc2ccccc2c1 | 6 | 2.3 | 2.3 | 4.5 | – | – | 4 | 1.7 | – |
| CC(C)c1ccc(NC(=O)N[C@H](C)CCl)cc1 | 2.9 | 1 | 0.9 | 2.3 | – | – | 1.9 | 0.9 | – |
| CC[C@@H](CCl)NC(=O)Nc1ccc(I)cc1 | 80 | 79 | 63 | 89 | – | – | 67 | 90 | – |
| CCC(C)c1ccc(NC(=O)N[C@H](CC)CCl)cc1 (some centres undefined) | 38 | 20 | 19 | 20 | – | – | 28 | 11 | – |
| CC(C)(C)c1ccc(NC(=O)NCCCl)cc1 | 11 | 4 | 3.6 | 8 | 3.1 | 13 | 6.3 | 3.3 | 7.6 |
| C[C@@H](CCl)NC(=O)Nc1ccc(I)cc1 | 93 | 76 | 43 | 93 | 54 | 51 | 59 | 47 | 58 |
